Source: ChEMBL document CHEMBL4513216, “Probing the Open Global Health Chemical Diversity Library for Multistage-Active Starting Points for Next-Generation Antimalarials” (ACS Infect Dis, 2020)

Experiment: Toxicity liver stage against HepG2, at 10uM
Type: cell-based
Parameters: test concentration 10 uM, cell line HepG2-A16-CD81EGFP
Settings: human, HepG2-A16-CD81EGFP cells; read-out: INHIBITION
Summary of the method: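 Uninfected HepG2-A16-CD81EGFP cells, 3 × 10^3 per well, 1536-well, plated on prespotted compound at 10 μM final, parasite-free screening media added to match infected plates; puromycin 10 μM positive, DMSO 0.5% negative; run in parallel with 48 h PbLuc assay at 37 °C, 5% CO2; viability by CellTiter-Glo luminescence, normalized to controls.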

Structure (SMILES): COc1ccc(C(=O)NCc2ccc(C(=O)O)o2)cc1
- cytotoxicity at 10 µM: -0.806%

Structure (SMILES): Cc1ccc(NCc2ccccc2C#N)cc1-n1cnnn1
- cytotoxicity at 10 µM: 4.25%

Structure (SMILES): CN1CCC(NC(=O)c2cc(C3CCCCC3)nc3ccccc23)CC1
- cytotoxicity at 10 µM: -1.25%

Structure (SMILES): O=C(CCC(=O)N1CCC(c2noc3cc(F)ccc23)CC1)NC1CC1
- cytotoxicity at 10 µM: 5.09%

Structure (SMILES): Cc1ccccc1NC(=O)NCCn1nc(C(F)(F)F)n(C)c1=O
- cytotoxicity at 10 µM: -1.68%

Structure (SMILES): CCOCc1cnc2n1CCN(C(=O)Cc1ccco1)C2C (centres undefined)
- cytotoxicity at 10 µM: 3.53%

Structure (SMILES): Cc1cnc(N2CCC3(CC2)CC(NC(=O)N(C)C)CO3)nc1 (centres undefined)
- cytotoxicity at 10 µM: 6.31%

Structure (SMILES): Cc1nnc([C@H]2CC[C@@H]3[C@@H](CCN3CC3CCOCC3)O2)o1
- cytotoxicity at 10 µM: 10.1%

Structure (SMILES): O=C(c1ccsc1)N1C[C@H](N2CCOCC2)[C@@H]2OCCC[C@@H]21
- cytotoxicity at 10 µM: 8.28%

Structure (SMILES): CN(C)C(=O)CN1C[C@@H]2OCCN(c3ncc(F)cn3)[C@@H]2C1
- cytotoxicity at 10 µM: -0.756%

Structure (SMILES): Cn1nccc1-c1cncc(C2CCCN(S(C)(=O)=O)C2)n1 (centres undefined)
- cytotoxicity at 10 µM: 6.62%

Structure (SMILES): CCc1cccc2cc(CN)c(=O)[nH]c12
- cytotoxicity at 10 µM: 3.54%

Structure (SMILES): Cc1cccc(NC(=O)c2cnc(C3CCCNC3)cn2)n1 (centres undefined)
- cytotoxicity at 10 µM: 3.04%

Structure (SMILES): CC(=O)Nc1cc(CCC2CCN(C(=O)c3ccccn3)CC2)ccn1
- cytotoxicity at 10 µM: -0.331%

Structure (SMILES): COc1ccc(C(C)NCc2cccs2)cc1Cn1cccn1 (centres undefined)
- cytotoxicity at 10 µM: 10.2%

Structure (SMILES): CCOCC(O)CNc1cncc(Br)c1 (centres undefined)
- cytotoxicity at 10 µM: 4.21%

Structure (SMILES): CCOCCN1CCN(CC2(O)CCCCC2)CC1
- cytotoxicity at 10 µM: 1.34%

Structure (SMILES): Cn1c(CS(=O)(=O)c2ccc(Cl)cc2)cc(=O)n(C)c1=O
- cytotoxicity at 10 µM: 7.5%

Structure (SMILES): COc1ccc(OCCN(C)CCCn2cnc3c(N)ncnc32)cc1
- cytotoxicity at 10 µM: 1.12%

Structure (SMILES): CC(C)Cc1cc(C(=O)N2CCCN(c3ncccn3)CC2)[nH]n1
- cytotoxicity at 10 µM: 4.57%

Structure (SMILES): COCCN(CC(F)F)c1cc(C(F)(F)F)nc2ncnn12
- cytotoxicity at 10 µM: 4.11%

Structure (SMILES): Cc1ccc(-c2nnc(NC(=O)c3ccn(C)c(=O)c3)[nH]2)s1
- cytotoxicity at 10 µM: -1.15%

Structure (SMILES): CCc1nc(Cn2c(=O)c3c(C(F)(F)F)cc(C)nc3n2C)no1
- cytotoxicity at 10 µM: 2.58%

Structure (SMILES): CNC(=O)NCC(=O)N1CCCC1Cc1cccc(F)c1 (centres undefined)
- cytotoxicity at 10 µM: -2.59%

Structure (SMILES): CC(NC(=O)c1cc(N2CCNC2=O)ccc1F)c1ccc(F)cc1 (centres undefined)
- cytotoxicity at 10 µM: 5.89%

Structure (SMILES): COc1ccc(CC(=O)N2CCC(c3nnc4n3CCC4)CC2)cc1F
- cytotoxicity at 10 µM: -1.65%

Structure (SMILES): COc1cc(C2(C(=O)NC3CCC4(CC3)OCCO4)CC2)ccc1C
- cytotoxicity at 10 µM: -13.2%

Structure (SMILES): CCN(C)CCNC(=O)Cc1nc(-c2ccco2)oc1C
- cytotoxicity at 10 µM: -12.5%

Structure (SMILES): CC(C(=O)NCc1ccnc(OC2CCCC2)c1)n1cncn1 (centres undefined)
- cytotoxicity at 10 µM: 10.4%

Structure (SMILES): CC(C)CC(=O)N1CCN(Cc2csc(-c3ncccn3)n2)CC1
- cytotoxicity at 10 µM: 8.61%

Structure (SMILES): Cc1cccnc1NC(=O)CNC(=O)c1ccccc1Cl
- cytotoxicity at 10 µM: -3.36%

Structure (SMILES): CC(C)(C)C(O)CN1CCN(C(=O)COCC2CC2)CC1 (centres undefined)
- cytotoxicity at 10 µM: 5.54%

Structure (SMILES): Cc1ccc(CNC(=O)CNCC2CCN(CCO)CC2)s1
- cytotoxicity at 10 µM: 6.89%

Structure (SMILES): Cc1cc(N2CCc3cnc(C)nc3C2)n2nc(C(F)(F)F)nc2n1
- cytotoxicity at 10 µM: 0.769%

Structure (SMILES): COc1c(NC(=O)N(C)CCOc2ccc(F)cc2)c(C)nn1C
- cytotoxicity at 10 µM: 1.4%

Structure (SMILES): FC(F)(F)c1nnc2n1CCN(c1nc(C3CC3)ns1)C2
- cytotoxicity at 10 µM: 8.21%

Structure (SMILES): CN(CCS(=O)(=O)c1cc(Cl)ccc1Cl)CC(N)=O
- cytotoxicity at 10 µM: 4.65%

Structure (SMILES): Cc1nccn1-c1ncccc1CNC(=O)c1ccc(O)nc1
- cytotoxicity at 10 µM: -7.55%

Structure (SMILES): CC(C)C(C)(C#N)NC(=O)Cn1cc(Cl)cn1 (centres undefined)
- cytotoxicity at 10 µM: 1.18%

Structure (SMILES): O=C(NC1CCN(CC2CC2)C1)c1ccc(C(=O)c2cc[nH]c2)cc1 (centres undefined)
- cytotoxicity at 10 µM: -6.14%

Structure (SMILES): Cc1ccc2[nH]c(C(=O)N3CCC4(CC3)C(=O)NCCN4C)nc2c1
- cytotoxicity at 10 µM: 1.43%

Structure (SMILES): O=C1CC(NS(=O)(=O)N2CCOCC2)CN1CCc1ccccc1 (centres undefined)
- cytotoxicity at 10 µM: 14.4%

Structure (SMILES): Cc1ccc(-c2ccnc(N(C)CC3CCCN3C)n2)c(C)n1 (centres undefined)
- cytotoxicity at 10 µM: -9.66%

Structure (SMILES): Cc1nn(C)c2nc(-c3ccccn3)nc(NC[C@@H]3CCCO3)c12
- cytotoxicity at 10 µM: 7.49%

Structure (SMILES): CCc1ccccc1OC1CN(C(=O)c2cccs2)C1
- cytotoxicity at 10 µM: 13.7%

Structure (SMILES): CCC(CC)N(Cc1ccc2c(c1)OCO2)C(=O)c1ccc(=O)n(C)c1
- cytotoxicity at 10 µM: 9.06%

Structure (SMILES): COCC(=O)N1CC[C@]2(O)CCN(Cc3ccsc3)C[C@@H]2C1
- cytotoxicity at 10 µM: 0.196%

Structure (SMILES): COCCN1CC(=O)N2CC[C@@H](O)C[C@H]2C1=O
- cytotoxicity at 10 µM: -8.03%

Structure (SMILES): CCn1ccnc1C1CCN(C(=O)C(O)c2ccc(OC)cc2)CC1 (centres undefined)
- cytotoxicity at 10 µM: 0.171%

Structure (SMILES): CNC(=O)C(C)CNC(=O)c1coc(COc2cccc(F)c2F)n1 (centres undefined)
- cytotoxicity at 10 µM: 5.21%

Structure (SMILES): Cc1c(C(=O)N2CCC3(CCCN(CC4CC4)C3=O)C2)ccn1C (centres undefined)
- cytotoxicity at 10 µM: -3.92%

Structure (SMILES): CN(CCc1noc(C2CC2)n1)C(=O)C1(N2CCCC2)CCCC1
- cytotoxicity at 10 µM: -146%

Structure (SMILES): COc1cccc(OCC2CCCN(C(=O)c3cc(C)n[nH]3)C2)c1 (centres undefined)
- cytotoxicity at 10 µM: -3.42%

Structure (SMILES): CSc1ccc2cc(CN(C)CCO)c(=O)[nH]c2c1
- cytotoxicity at 10 µM: 5.76%

Structure (SMILES): C[C@@H]1CN(C(=O)CCCN2CCCC2)CC[C@@]1(O)C1CCOCC1
- cytotoxicity at 10 µM: -0.422%

Structure (SMILES): O=S1(=O)C[C@@H]2[C@H](C1)N(Cc1ccc3ccccc3c1)CCN2CC1CC1
- cytotoxicity at 10 µM: 1.99%

Structure (SMILES): CCn1nc(C)c(NC(=O)CN2CC[C@H](CO)[C@@H](O)C2)c1C
- cytotoxicity at 10 µM: 0.887%

Structure (SMILES): Cc1ccccc1C(=O)Nc1ccc(OC2CCN(C)CC2)cc1
- cytotoxicity at 10 µM: -1.57%

Structure (SMILES): O=C(NCCN1CCNC1=O)c1cc(-c2ccc(O)cc2)n[nH]1
- cytotoxicity at 10 µM: 6.27%

Structure (SMILES): COc1ccc(OC)c(CNCc2ccnc(N3CCCCC3)c2)c1
- cytotoxicity at 10 µM: 0.25%

Structure (SMILES): CCn1ccnc1CN1CCN(CC(O)c2ccco2)CC1 (centres undefined)
- cytotoxicity at 10 µM: -4.57%

Structure (SMILES): Cc1c[nH]cc1C(=O)N1CCN(Cc2nc(C(C)C)no2)CC1
- cytotoxicity at 10 µM: -4.54%

Structure (SMILES): O=C(c1cccc(N2CCCC2=O)c1)N1CCCC(n2cncn2)C1 (centres undefined)
- cytotoxicity at 10 µM: -12%

Structure (SMILES): CCNC(=O)[C@@H]1CCCN1C1(C(=O)NC)CCCCC1
- cytotoxicity at 10 µM: 5.09%

Structure (SMILES): CNC(=O)N1CCC2(CC1)CNc1ccc(F)cc12
- cytotoxicity at 10 µM: 10.1%

Structure (SMILES): Cc1cc(Oc2ccc(NC(=O)C3CC3)cc2)cc(C2CCNCC2)n1
- cytotoxicity at 10 µM: -6.18%

Structure (SMILES): CCC1=N[C@@]2(CC[C@@H]3CN(Cc4ccccc4F)C[C@@H]32)C(=O)N1
- cytotoxicity at 10 µM: -1.22%

Structure (SMILES): CC(C)N1CC[C@@H]2[C@H](COCC3CC3)CN(C)C(=O)[C@@H]2CC1
- cytotoxicity at 10 µM: 6.8%

Structure (SMILES): Cc1noc(C)c1CN1C[C@H](OCC(=O)N(C)C)[C@H]2OCCC[C@H]21
- cytotoxicity at 10 µM: 8.34%

Structure (SMILES): CCOCC1c2c(ncn2C(C)C)CCN1C(C)C (centres undefined)
- cytotoxicity at 10 µM: 10.5%

Structure (SMILES): CCCS(=O)(=O)N1CCO[C@H]2[C@@H](Oc3cccnc3)CC[C@@H]21
- cytotoxicity at 10 µM: -3.15%

Structure (SMILES): CCC(=O)Nc1ccc2c(c1)C1(CCOCC1)CN2CCF
- cytotoxicity at 10 µM: -87.4%

Structure (SMILES): CNC(=O)[C@H]1C[C@@H]2CN(C(=O)c3cccnc3)C[C@@H]2N1S(C)(=O)=O
- cytotoxicity at 10 µM: -4.12%

Structure (SMILES): c1cc2c(cc1CN1CC[C@H]3CO[C@H](CN4CCCC4)[C@H]3C1)OCO2
- cytotoxicity at 10 µM: 0.355%

Structure (SMILES): O=C1[C@H]2CN(C3CCOC3)C[C@H]2CN1c1ccccc1 (some centres undefined)
- cytotoxicity at 10 µM: 7.16%

Structure (SMILES): O=C([C@H]1CCCO1)N1CCCC2(CCN(Cc3ccncc3)C2=O)C1 (some centres undefined)
- cytotoxicity at 10 µM: 11.9%

Structure (SMILES): CN(C)C(=O)CN1CCOCC2(C1)CN(c1ncc(F)cn1)CCO2 (centres undefined)
- cytotoxicity at 10 µM: -6.69%

Structure (SMILES): Cn1cnc(S(=O)(=O)N2C[C@H]3CC[C@@H](C2)N(Cc2cscn2)C3=O)c1
- cytotoxicity at 10 µM: -20.2%

Structure (SMILES): O=C(CSc1ccccc1)N1C[C@@H]2CC[C@H]1CN(Cc1ccncc1)C2
- cytotoxicity at 10 µM: -0.143%
